Here are results for 6 compounds from ChEMBL document CHEMBL1121677, “8-Hydroxy-2-(di-n-propylamino)tetralin, a new centrally acting 5-hydroxytryptamine receptor agonist” (1981).

Active and inactive are the calls of the source. The calls are words filed in the database; no cut-off is given here.

What is called ED50 is the midpoint of the dose-response relation.

The subject of experiment [1] is Rattus norvegicus. Briefly: Inhibition of dopamine accumulation in striatum part of rat brain after subcutaneous administration. It counts as functional. The following applies: sc.
In experiment [2] the test system is Rattus norvegicus. As to the kind of experiment: Inhibition of 5-Hydroxy tryptamine accumulation in limbic part of rat brain after subcutaneous administration; I= Inactive. It counts as functional, organism-based.
Experiment [3] deals with Rattus norvegicus. Briefly: Inhibition of 5-Hydroxy tryptamine accumulation in hemispheres of rat brain after subcutaneous administration; I= Inactive. It counts as functional, organism-based.
For experiment [4], the system named is Rattus norvegicus. Briefly: Inhibition of 5-Hydroxy tryptamine accumulation in striatum part of rat brain after subcutaneous administration; I= Inactive. Format: functional, organism-based.
For experiment [5], the system named is Rattus norvegicus. Briefly: Inhibition of dopamine accumulation in limbic part of rat brain after subcutaneous administration. Format: functional. The following applies: sc.
The subject of experiment [6] is Rattus norvegicus. As to the kind of experiment: Inhibition of 5-Hydroxy tryptamine accumulation in limbic part of rat brain after subcutaneous administration. Format: functional. The following applies: sc.
The subject of experiment [7] is Rattus norvegicus. Briefly: Inhibition of 5-Hydroxy tryptamine accumulation in hemispheres of rat brain after subcutaneous administration. It counts as functional. Particulars: sc.
For experiment [8], the system named is Rattus norvegicus. Briefly: Inhibition of 5-HTP accumulation in hemisphere of rat brain after subcutaneous administration of compound before 60 min to death. It counts as functional, organism-based. In a few lines:
(§1)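 Nonpretreated rats were given each enantiomer sc 60 min before death. NSD 1015 (100 mg/kg ip) was given 30 min before death, and 5-HTP or Dopa accumulation was measured in brain regions. Values are means ± SEM, n = 4 (some groups n = 3). Statistics: ANOVA followed by Student's t test.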

For experiment [9], the system named is Rattus norvegicus. Briefly: Inhibition of 5-HTP accumulation in limbic part of rat brain after subcutaneous administration of compound before 60 min to death. It counts as functional, organism-based. Particulars: Limbic system. In a few lines: as §1
For experiment [10], the system named is Rattus norvegicus. As to the kind of experiment: Inhibition of 5-Hydroxy tryptamine accumulation in striatum part of rat brain after subcutaneous administration. It counts as functional. Particulars: sc.
The subject of experiment [11] is Rattus norvegicus. As to the kind of experiment: Inhibition of dopamine accumulation in striatum part of rat brain after subcutaneous administration; I= Inactive. Format: functional, organism-based.
For experiment [12], the system named is Rattus norvegicus. As to the kind of experiment: Inhibition of dopamine accumulation in limbic part of rat brain after subcutaneous administration; I= Inactive. Format: functional, organism-based.
Experiment [13] relates to Rattus norvegicus. Briefly: Inhibition of 5-Hydroxy Tryptamine accumulation in striatum part of rat brain after subcutaneous administration. Format: functional. Particulars: sc.
Experiment [14] has as its system Rattus norvegicus. As to the kind of experiment: Inhibition of 5-Hydroxy Tryptamine accumulation in hemispheres of rat brain after subcutaneous administration. Format: functional. The following applies: sc.
Experiment [15] relates to Rattus norvegicus. Briefly: Inhibition of 5-Hydroxy Tryptamine accumulation in limbic part of rat brain after subcutaneous administration. It counts as functional. The following applies: sc.

`CCCN(CCC)[C@@H]1CCc2ccc(O)cc2C1`: the ED50 came out at 0.17 µmol/kg with Rattus norvegicus [1] and 0.18 µmol/kg in the experiment with Rattus norvegicus [5]. Besides, the ED50 result in the experiment with Rattus norvegicus [2], with Rattus norvegicus [3] and with Rattus norvegicus [4] was “inactive” throughout.
For the compound `CCCN(CCC)[C@@H]1CCc2cccc(O)c2C1`, the ED50 with Rattus norvegicus [6] is 0.036 µmol/kg; with Rattus norvegicus [7], 0.052 µmol/kg; with Rattus norvegicus [10] it was 0.048 µmol/kg. The Concentration with Rattus norvegicus [8] came out at 44 ng/g; with Rattus norvegicus [9], 63 ng/g. For the same compound, the ED50 entry in the experiment on Rattus norvegicus [11] and with Rattus norvegicus [12] was “inactive” throughout.
Turning to `CCCN(CCC)C1CCc2ccc(O)cc2C1` (centres undefined), the figures for the ED50 with Rattus norvegicus [1] and in the experiment on Rattus norvegicus [5] were 0.03 µmol/kg and 0.027 µmol/kg, respectively. For the same compound, the ED50 result in the experiment with Rattus norvegicus [2], with Rattus norvegicus [3] and with Rattus norvegicus [4] was “inactive” in each case.
For the compound `CCCN(CCC)[C@H]1CCc2cccc(O)c2C1`, the results for the ED50 with Rattus norvegicus [13], in the experiment on Rattus norvegicus [14] and in the experiment on Rattus norvegicus [15] were 0.075 µmol/kg, 0.09 µmol/kg and 0.061 µmol/kg, respectively. Also, the Concentration in the experiment on Rattus norvegicus [8] came to 57 ng/g; in the experiment with Rattus norvegicus [9], 84 ng/g. Further, the ED50 entry with Rattus norvegicus [11] and in the experiment with Rattus norvegicus [12] was “inactive” each time.
`CCCN(CCC)C1CCc2cccc(O)c2C1` (racemic) [8-OH-DPAT]: the ED50 with Rattus norvegicus [6] came to 0.048 µmol/kg; with Rattus norvegicus [7], 0.068 µmol/kg; in the experiment on Rattus norvegicus [10] it was 0.045 µmol/kg. For the same compound, the ED50 result with Rattus norvegicus [11] and in the experiment on Rattus norvegicus [12] was “inactive” throughout.
On to `CCCN(CCC)C1CCc2c(O)cccc2C1` (centres undefined) [5-OH-DPAT], for which the ED50 stood at 0.009 µmol/kg in the experiment on Rattus norvegicus [1] and 0.011 µmol/kg with Rattus norvegicus [5]. Besides, the ED50 result with Rattus norvegicus [2], in the experiment on Rattus norvegicus [3] and in the experiment on Rattus norvegicus [4] was “inactive” in each case.
